Screening results (PubChem BioAssay)
Rows were chosen to be rich in hits. Some 2.9% of all compounds tested hit in one or more screens of this group.
Apaf-1 inh – inhibitors of human Apaf-1 apoptosome; inhibition, % at 20 µM; O14727; 0.71% of 330,000 active; AID 489030; reconstituted apoptosome caspase-3 activity, DEVD-Rh110 fluorescence; active = inhibition of at least 40% at 20 µM;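 also: plate controls were DMSO wells for no effect and DEVD-CHO caspase inhibitor wells for full effect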
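detection = Rh110 fluorescence intensity | test system = biochemical Apaf-1 apoptosome reconstitution | also added = cytochrome c and DEVD-Rh110 substrate | schedule = 30 min plus 50 min, RT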
MEKK2 WT-MEK5 – raises or lowers MEK5 binding to wildtype human MEKK2 PB1 domain; 1.1% of 290,000 active; binding response (% of control), % at 10 µM; bead flow cytometry, Alexa488-MEK5 binding to MEKK2 WT; actives lie on both sides; in the data active = binding response below about 67% or above about 130%
MEKK2mut PB1 HTS – signal of MEK5 binding to mutant human MEKK2 PB1 domain; percent response, % at 10 µM; AID 1530; 0.35% of 290,000 active; bead flow cytometry, Alexa488-MEK5 binding to MEKK2 mutant; in the data active = percent response above about 24%, passing the limit was not always enough
UBC13 inh – human UBC13 polyubiquitination inhibition | P61088 | UBC13 polyubiquitin chain formation, TR-FRET | inhibition, % at 20 µM | 0.47% of 330,000 active; in the data active = inhibition above about 45%, passing the limit was not always enough
MEKK3 PB1 HTS – raises or lowers MEK5 binding to the human MEKK3 PB1 domain; 1.4% of 290,000 active; binding response (% of control), % at 10 µM; AID 1529; bead-based flow cytometry, Alexa488-MEK5 binding to MEKK3; actives lie on both sides; 0 = blocked by unlabeled MEK5, 100 = vehicle; Q99759;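 active = binding response more than 3 SD above or below the average of its plate-row segment, actives on both sides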;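 also: Alexa488 bead fluorescence after subtracting the streptavidin-only scavenger bead signal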
MEKK2wt confirm – raises or lowers MEK5 binding to wildtype human MEKK2, retest; shares compounds with MEKK3 PB1 HTS; bead flow cytometry, Alexa488-MEK5 binding to MEKK2 WT; actives lie on both sides; binding response (% of control), % at 10 µM; 2.4% of 5,900 active; in the data active = binding response below about 16% or above about 210%; inactive = in between
MEKK2mut-MEK5 – signal of MEK5 binding to mutant human MEKK2, retest; shares compounds with MEKK3 PB1 HTS; bead flow cytometry, Alexa488-MEK5 binding to MEKK2 mutant; percent response, % at 10 µM; 2% of 5,900 active; in the data active = percent response mostly above about 71%, no sharp cut-off; inactive = mostly below about 38%;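 also: higher means compound restores mutant binding toward wildtype level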
MEKK3-MEK5 inh – MEKK3-MEK5 PB1 inhibition, single concentration confirmation. bead flow cytometry, Alexa488-MEK5 binding to MEKK3; hits give low values. 1.8% of 5,900 active. binding response (% of control), % at 10 µM. shares compounds with MEKK3 PB1 HTS. AID 1894;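 active = binding response below 72% of control, or above a set upper limit, though filed actives all read lower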;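 also: 100% = DMSO only wells and 0% = binding blocked by excess unlabeled MEK5; lower values mean stronger disruption of MEK5 binding to MEKK3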
Active calls of the source: *; nt = no result given; [ ] = another dose, or the depositor's remark.

SMILES	Apaf-1 inh	MEKK2 WT-MEK5	MEKK2mut PB1 HTS	UBC13 inh	MEKK3 PB1 HTS	MEKK2wt confirm	MEKK2mut-MEK5	MEKK3-MEK5 inh
Cc1cc(Sc2nnc(N)s2)c2ccccc2n1	-3.8	102.0	4.0	43.8	100.0	nt	nt	nt
Cc1ccc(Oc2cc([N+](=O)[O-])cc3c2C(=O)Nc2ccccc2O3)cc1	8.7	94.0	-2.0	-9.7	130.0*	95.0	-4.0	100.0
COc1ccc(CCC(=O)Nc2ccc(C)c([N+](=O)[O-])c2)cc1	2.9	106.0	1.0	0.9	161.0*	102.0	4.0	100.0
CCOC(=O)N1CCN(C(=O)CSCc2ccccc2Cl)CC1	3.0	91.0	-1.0	-2.2	94.0	nt	nt	nt
Cc1nn(CCOc2ccccc2)c(=O)n1-c1ccc(Cl)cc1	-9.7	123.0	4.0	0.0	141.0*	102.0	-1.0	103.0
Cc1nc2c(C)cccn2c1C(=O)N/N=C/c1ccccc1[N+](=O)[O-]	2.0	101.0	7.0	-7.5	104.0	nt	nt	nt
CCOC(=O)C1=C(C)NC2=C(C(=O)CCC2)C1c1coc2ccccc2c1=O (centres undefined)	-20.9	91.0	-4.0	-4.1	91.0	nt	nt	nt
Cc1[nH]nc2c1C(Cc1ccccc1)C(C#N)=C(N)O2 (centres undefined)	-1.6	3.0*[inhibitor]	-26.0	9.3	2.0*[inhibitor]	101.0	-1.0	103.0
Cn1ccnc1C(=O)C1CCCN(Cc2cn[nH]c2-c2ccc(-c3ccccc3)cc2)C1 (centres undefined)	1.4	148.0*	30.0	20.8	116.0	109.0	2.0	99.0
O=C(N/N=C/c1cc(Cl)ccc1O)C(=O)Nc1ccccc1OC(F)(F)C(F)F	nt	98.0	3.0	nt	105.0	nt	nt	nt
O=C(O)COCC(=O)Nc1ccc(Oc2ncnc3cc(Cl)ccc23)nc1	-21.4	58.0	-41.0	7.2	48.0*[inhibitor]	105.0	6.0	103.0
C=C(C)Cn1c(SCC#N)nc2ccccc2c1=O	-3.8	92.0	-10.0	-1.4	82.0*[inhibitor]	101.0	-1.0	104.0
CCOC(=O)C(=NCCOC)NNc1cc(Cl)ccc1Cl	12.8	108.0	0.0	11.0	140.0*	104.0	-1.0	101.0
CN(CC(=O)Nc1cccc2c1CCCC2)S(=O)(=O)c1ccccc1	8.8	88.0	-4.0	12.9	80.0*[inhibitor]	99.0	6.0	100.0
COc1ccc(-c2csc(Nc3cc(C)ccn3)n2)cc1OC	8.3	118.0	6.0	5.5	111.0	nt	nt	nt
N=C1/C(=C\c2coc3ccccc3c2=O)C(=O)N=C2SC(c3ccncc3)=NN12	23.8	67.0	-10.0	2.6	70.0*[inhibitor]	101.0	2.0	101.0
FC(F)(F)c1ccc(-c2nnc(-c3ccccn3)c(-c3ccccn3)n2)nc1	0.9	66.0	-37.0	-0.1	61.0*[inhibitor]	106.0	3.0	103.0
CCOC(=O)c1ccc2c(c1)n(CC)c(/C=C/N(C)c1ccccc1)[n+]2CC	-10.6	101.0	-1.0	6.5	98.0	nt	nt	nt
Cc1ccc(C)c2[nH]c(=O)c(CN(CC3CCCO3)C(=S)NCc3ccco3)cc12 (centres undefined)	-6.0	116.0	29.0	14.5	129.0*	101.0	5.0	104.0
COc1ccc(Cc2nnc(Nc3ccc(Cl)cc3)[nH]c2=O)cc1	-11.5	95.0	-1.0	8.8	102.0	nt	nt	nt
CCC(=O)N1CCc2cc(S(=O)(=O)NCCC(=O)N3CCN(c4cccc(C)c4)C(C)C3)ccc21 (centres undefined)	8.8	83.0	-16.0	-6.0	85.0	nt	nt	nt
O=C(/C=C/c1cccc([N+](=O)[O-])c1)N1CCN(c2ccc(F)cc2)CC1	4.0	109.0	0.0	-1.9	133.0*	96.0	-5.0	97.0
COc1ccccc1NC(=O)c1ccc(NC(=O)COC(=O)CC(NC(=O)c2ccccc2Cl)c2ccccc2)cc1 (centres undefined)	3.6	103.0	0.0	-9.0	130.0*	93.0	-8.0	108.0
CCOc1ccc(NC(=S)NCCCN2CCN(c3ccc(OC)cc3)CC2)cc1	0.5	140.0*	8.0	-2.0	115.0	138.0	29.0	102.0
Cc1ccc(NC(=O)N(Cc2cccs2)Cc2cc3cc4c(cc3[nH]c2=O)OCO4)cc1	19.4	104.0	0.0	-13.6	130.0*	91.0	-8.0	96.0
SMILES	Apaf-1 inh	MEKK2 WT-MEK5	MEKK2mut PB1 HTS	UBC13 inh	MEKK3 PB1 HTS	MEKK2wt confirm	MEKK2mut-MEK5	MEKK3-MEK5 inh
Cc1oc(C)c(C(=O)O)c1C(=O)O	-7.0	55.0	-15.0	2.8	45.0*[inhibitor]	103.0	4.0	103.0
Cc1ccn(C(=O)c2ccc(NC(=O)C3CC3)cc2)n1	1.3	99.0	2.0	2.1	107.0	nt	nt	nt
CC1(C)CC(=O)C([N+](=O)[O-])=C(NCCCC(=O)O)C1	-4.6	97.0	-1.0	-6.3	64.0*[inhibitor]	98.0	-3.0	100.0
Cc1cc(C)c2nc(N(CCN(C)C)C(=O)c3ccc4ccccc4c3)sc2c1	22.1	132.0	18.0	14.8	101.0	nt	nt	nt
c1ccc2c(c1)CCN(c1nc(CN3CCOCC3)nc3sc4c(c13)CCCC4)C2	18.0	107.0	3.0	26.5	135.0*	110.0	3.0	104.0
Cc1csc(-c2cnn(-c3ccccc3)c2NC(=O)c2ccccc2)n1	8.6	1.0*[inhibitor]	-21.0	0.1	1.0*[inhibitor]	103.0	2.0	105.0
O=C(Cn1cc(S(=O)(=O)N2CCN(c3ccccc3F)CC2)c2ccccc2c1=O)NCCCN1CCCCCC1	18.5	7.0*[inhibitor]	-45.0	34.1	3.0*[inhibitor]	124.0	13.0	105.0
c1ccc(OCc2noc(CN3CCC(C4CCCCC4)C3)n2)cc1 (centres undefined)	18.3	109.0	1.0	3.1	103.0	nt	nt	nt
O=C(c1ccc(-n2cccc2)cc1)N1CCN(Cc2ccccc2)CC1	0.4	88.0	-9.0	3.5	89.0	nt	nt	nt
C=CCc1ccc(OCC(O)CN2CCCCC2C)c(OC)c1 (centres undefined)	-9.8	136.0*	42.0*	17.9	104.0	123.0	15.0	101.0
Cn1nc(-c2ccc(C(=O)N3CCN(Cc4ccccc4)CC3)cc2)c2ccccc2c1=O	22.0	57.0*[inhibitor]	-14.0	-14.0	52.0*[inhibitor]	108.0	3.0	104.0
CC(C)CCN1CCN(CCCn2cccn2)CC1CCO (centres undefined)	-13.4	98.0	-3.0	8.7	97.0	nt	nt	nt
CCSc1nnc(NC(=O)C2Cc3ccccc3CN2S(=O)(=O)CC)s1 (centres undefined)	10.3	16.0*[inhibitor]	-1.0	-22.5	12.0*[inhibitor]	99.0	2.0	104.0
O=C(COc1ccc(Br)cc1)Nc1cc(S(=O)(=O)N2CCCCC2)ccc1N1CCCCC1	11.7	106.0	0.0	-4.9	139.0*	101.0	-1.0	101.0
Cn1c(=O)c([N+](=O)[O-])c(NCc2ccc3c(c2)OCO3)c2ccccc21	-7.5	92.0	-5.0	-3.7	97.0	nt	nt	nt
Cc1nnc(NCc2n[nH]c(=O)c3ccccc23)c2ccccc12	-14.8	41.0*[inhibitor]	-6.0	10.9	31.0*[inhibitor]	95.0	-2.0	93.0
COc1ccc(CC(=O)NNC(=S)NCC2CC2)cc1OC	-9.4	101.0	1.0	-6.8	100.0	nt	nt	nt
